Screens deposited in PubChem by The Scripps Research Institute Molecular Screening Center.
The list is not random: actives were taken first. Their share in the collection is about 2.4%.
NPY-Y2 PAM-ag = potentiators or agonists of human neuropeptide Y receptor Y2 | P49146 | cells expressing NPY-Y2, potentiator/agonist read-out | activation, % at 3.6 µM | 220,000 compounds, 0.45% hits; in the data active means activation above about 27%;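 further: cells stimulated with NPY near EC25 plus isoproterenol at EC100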
S1P4 agonist = activates the human S1P4 receptor | 220,000 compounds, 0.35% hits | activation, % at 4.98 µM | AID 1509 | S1P4-expressing cell line, agonist reporter assay | O95977; in the data active means activation above about 11%
NPY-Y2 antag = NPY-Y2 (human) receptor antagonism; P49146; NPY-Y2 expressing cells, antagonist mode; inhibition, % at 2.7 µM; 140,000 compounds, 0.99% hits; AID 793; in the data active means inhibition above about 17%
S1P4 antagonist = blocks the human S1P4 receptor | S1P4-expressing cells, antagonist mode, reporter read-out | inhibition, % at 4.98 µM | 220,000 compounds, 0.26% hits | AID 1510; in the data active means inhibition above about 29%
NPY Y1 blocker = NPY-Y1 (human) receptor antagonism | 200,000 compounds, 1% hits | HEK293-CNG Y1 cells, membrane potential fluorescence; NPY at EC95, then isoproterenol | AID 1040 | P25929 | inhibition, % at 3.6 µM;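 active means inhibition above the campaign mean inhibition of all tested compounds plus 3 SD, cut at about 20% in these data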
Target sequence (P25929 whole entry, looked up): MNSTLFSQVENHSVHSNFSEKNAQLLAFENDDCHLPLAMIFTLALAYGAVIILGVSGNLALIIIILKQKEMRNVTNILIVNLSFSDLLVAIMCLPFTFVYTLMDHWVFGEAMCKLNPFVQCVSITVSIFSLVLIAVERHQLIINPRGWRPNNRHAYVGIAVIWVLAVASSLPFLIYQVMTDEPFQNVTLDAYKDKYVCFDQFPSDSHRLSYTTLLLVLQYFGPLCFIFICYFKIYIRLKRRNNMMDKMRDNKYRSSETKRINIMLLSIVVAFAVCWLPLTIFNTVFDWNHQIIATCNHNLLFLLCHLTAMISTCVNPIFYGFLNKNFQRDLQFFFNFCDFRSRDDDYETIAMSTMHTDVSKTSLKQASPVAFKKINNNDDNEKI
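Test system: HEK293 cells co-expressing NPY Y1 receptor and cyclic-nucleotide gated channel; Also added: NPY (25 nM), isoproterenol (1 µM), Ro 20-1724 (25 µM); Compound dosing: one concentration, 3.6 µM, in 0.4% DMSO; Timing: dye 3 h, compound 60 min room temperature, stimulation 45 min; Technique: Membrane-potential fluorescent dye readout.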
NPY1 pot ag = potentiates or activates human NPY-Y1 receptor. activation, % at 3.6 µM. P25929. NPY-Y1 expressing cells, potentiator/agonist activation. 220,000 compounds, 0.37% hits. AID 1304; in the data active means activation above about 33%, passing the limit was not always enough;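 further: cells stimulated with NPY at EC10 then isoproterenol at EC100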
A number is an active result; – = inactive; · = no result given.

SMILES | NPY-Y2 PAM-ag | S1P4 agonist | NPY-Y2 antag | S1P4 antagonist | NPY Y1 blocker | NPY1 pot ag
O=C(c1ccco1)N(CCCN1CCOCC1)c1nc(-c2ccc(Cl)cc2)cs1 | – | – | 30 | – | 41 | –
CN(C)c1ccnc(NCc2ccccc2)c1C#N | – | – | – | – | – | –
CSc1nc2c(c(-c3ccc(O)cc3)c1C#N)CCC2 | – | – | – | – | – | –
CC(C)COC(=O)Nc1nnc(SCCOc2ccccc2)s1 | – | – | – | – | 29.1 | –
COc1ccc(CCNCC(O)COc2cccc(Br)c2)cc1OC (configuration not stated) | 82 | – | · | – | · | 105
CCc1cccc(CC)c1NC(=O)COC(=O)C1(c2ccc(Cl)cc2)CCCC1 | – | – | 18.6 | – | 40.2 | –
CCCN1C(=O)C(Cc2nc3ccccc3c(=O)n2-c2ccccc2)c2ccccc21 (configuration not stated) | – | – | – | – | – | –
CCOC(=O)c1ccc(CC(=O)c2ccc(O)cc2O)o1 | 34.9 | – | – | – | – | –
COc1cc(/C=N/Nc2ccc(Cl)c(C(=O)O)c2)ccc1OC(=O)c1cccs1 | – | 11.6 | · | – | – | –
Cc1ccc2nc(-c3ccc(NC(=S)NC(=O)C(C)C)cc3)sc2c1 | – | – | – | – | – | 50.7
COC(=O)c1sc(N)c(C(=O)OC)c1CSc1nc2sc3c(c2c(=O)n1C)CCC3 | – | – | – | – | – | –
COc1ccc(C2=NCC(CSc3nnnn3C)S2)cc1 (configuration not stated) | – | – | – | – | – | –
CSc1nc(Cl)c(Cc2ccc(OC(C)C)cc2)c(N(C)C)n1 | – | – | 30 | – | 49 | –
Nc1nc(CN2CCN(c3cccc(Cl)c3)CC2)nc(N2CCCc3ccccc32)n1 | – | – | – | – | – | –
c1ccc2c(c1)oc1c(NCc3ccc4c(c3)OCO4)ncnc12 | – | – | 17.8 | – | – | –
CC1CCC(C(C)C)C(OC(=O)CSc2n[nH]c(=O)[nH]c2=O)C1 (configuration not stated) | – | – | – | – | – | –
O=C(Nc1cccc(Cl)c1)OCc1cn(-c2ccccc2)nn1 | – | – | · | – | 21 | –
CCOc1ccc(NN=C(C(=O)OC)C(=O)OC)c([N+](=O)[O-])c1 | – | – | · | – | · | –
FC(F)(F)c1cccc(NC(=S)NNC(=S)Nc2ccc(Cl)cc2)c1 | 44.8 | – | · | – | · | 73.8
CN1CCN(c2ccc(NC(=O)c3ccc(-c4ccc(Br)cc4)o3)cc2)CC1 | 31.6 | – | · | – | – | 41.2
O/N=C\c1cccn1-c1ccc(Br)cc1 | – | – | – | – | – | –
Cc1ccc(CN(C)C(=O)c2cc(COc3ccc(F)cc3Cl)on2)o1 | – | – | · | – | 20.2 | –
C=CCSc1nc(N)c(C#N)c(-c2ccc(C)cc2)c1C#N | 45.1 | – | – | – | – | 44.8
O=C(O)C1CCCCC1C(=O)Nc1nc(-c2ccc(Cl)s2)cs1 (configuration not stated) | – | – | · | – | – | –
COc1ccccc1/C=C/C=N\N1CCN(Cc2ccccc2Cl)CC1 | – | – | – | – | – | –
SMILES | NPY-Y2 PAM-ag | S1P4 agonist | NPY-Y2 antag | S1P4 antagonist | NPY Y1 blocker | NPY1 pot ag
C/C(=N\Nc1nc2ccccc2[nH]1)c1ccc2c(c1)OCCO2 | – | – | · | – | – | –
CCCOc1ccc(/C=C/C(=O)N2CCN(c3ccccn3)CC2)cc1 | – | – | · | – | – | –
Cc1ccc(CNC(=O)/C=C/c2ccc(S(=O)(=O)NCc3ccco3)cc2)cc1 | – | – | – | – | – | –
CCNC(=O)OCc1cn(-c2ccccc2)nn1 | – | – | · | – | – | –
COc1ccc(CCNCC(O)Cn2c3ccccc3c3ccccc32)cc1OC (configuration not stated) | – | – | · | – | – | –
CCOC(=O)CSC1=Nc2ccccc2C2=NC(CC(=O)NCc3ccc(OC)cc3)C(=O)N12 (configuration not stated) | – | – | – | – | – | –
COc1cc(/C=C2\SC(=Nc3ccccc3)N(CCc3c[nH]c4ccccc34)C2=O)ccc1OC(C)C(=O)O (configuration not stated) | – | – | – | – | – | –
COc1ccccc1OCC(O)CNCc1ccc2c(c1)OCO2 (configuration not stated) | 48.0 | – | · | – | · | 78.8
COc1ccc(-c2nsc(SCC(=O)NCC3CCCO3)n2)cc1 (configuration not stated) | – | – | · | – | – | –
O=C(CSc1ccc2nnc(-c3cccnc3)n2n1)N1CCOCC1 | – | – | – | – | – | –
CC(=O)NC12CC3CC(C1)CC(C(=O)OCC(=O)NC(=O)c1cccn1C)(C3)C2 | – | – | – | – | – | –
CC(CCc1ccccc1)NCC(O)COc1ccccc1 (configuration not stated) | 99.5 | – | · | – | – | 104.0
O=C(/C=C/c1ccccc1[N+](=O)[O-])N1CCN(c2ccc(F)cc2)CC1 | – | – | · | – | – | –
CCCCN(CCCC)CC(O)COc1ccccc1Br (configuration not stated) | – | – | 25.9 | – | 39.6 | –
COc1ccc(/C=C(/C(=O)c2cccs2)N2C=CC=CC2=C(C#N)C#N)cc1 | – | – | – | – | – | –
COC(=O)c1ccc(C(NC(=O)c2cccnc2)NC(=O)c2cccnc2)cc1 | – | – | · | – | – | –
COc1ccc(Cc2nc(C(=O)Nc3ccc(Cl)cc3)cs2)cc1 | – | – | 19.1 | – | 24.0 | –
COc1ccc(Nc2nc3ccc(OC)cc3s2)cc1 | – | – | · | – | – | –
CN(C)c1nc(NCc2ccccc2)nc(SCC(=O)Nc2ccccc2Cl)n1 | – | – | 42.9 | – | 25.6 | –
O=C(NCCc1ccccc1)C1CCCN(S(=O)(=O)c2cnc[nH]2)C1 (configuration not stated) | 72.9 | – | – | – | – | –
CCCn1c(SCC(=O)N2CCN(c3ccccc3)CC2)nc2ccccc2c1=O | – | – | 19.4 | – | 21.5 | –
CCOC(=O)CSC1=Nc2ccccc2C2=NC(CC(=O)NCc3ccc4c(c3)OCO4)C(=O)N12 (configuration not stated) | – | 72.4 | – | – | – | –
c1ccc2c(c1)CCN(c1nc(CN3CCOCC3)nc3sc4c(c13)CCCC4)C2 | – | – | 22.6 | – | 23.2 | –
Cc1ccc(Cn2ncc3c(N4CCN(c5ccccc5C)CC4)ncnc32)cc1 | – | – | – | – | 26.7 | –
COC(=O)CSc1nc(N)c(C#N)c(-c2ccc(O)cc2)c1C#N | – | – | · | – | · | –
C=CCc1cc(C)ccc1OCC(O)CN1CCN(c2ccccc2)CC1 (configuration not stated) | 56 | – | – | – | – | 54
CCOC(=O)c1c(NC(=O)CSc2nnc(C)s2)sc2c1CCCCC2 | – | – | 19.5 | – | 39.2 | –
COc1ccccc1CNCc1cc(OC)c(OC)c(OC)c1 | – | – | · | – | – | –
